# Reference: PMC8590456 (Nature chemical biology, 2021)
# Tests used:
# [1] = system: CRBN−/− cells (Jurkat and MOLT4); assay: 3-day growth rate inhibition; assay type: cell-based, Human; conditions: 72 h
# Procedure, shortened: (§1)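 Cells were kept in RPMI 1640 with 10% FBS at 37 °C and 5% CO2, then plated at 6×10^3 cells/well for 24 h. Time 0 was read, then cells were dosed 10 nM–10 μM for 72 h. Viable cells were read by CellTiter-Glo luminescence. GR values, GR50 and GRmax were calculated from time-0 and 72-h data, with growth relative to DMSO. Mean ± s.d., n=3 biologically independent samples, representative of 2 experiments.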
# Jurkat and MOLT4 cells = assay: Cell cycle analysis by FACS; assay type: cell-based, Human; conditions: 24 h, BSJ-4-116 50 nM, BSJ-4-116NC 100 nM
# Procedure, shortened: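 Jurkat or MOLT4 cells (0.5×10^6) were treated 24 h. They were fixed in ice-cold 70% ethanol at −20 °C, treated with RNase A (0.5 mg/ml), stained with propidium iodide (50 µg/ml) and analysed by flow cytometry. […] is given as mean ± s.d. of n=2 biologically independent samples, representative of 2 experiments.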
# CDK12 I733V/Cyclin K = CDK12 I733V/Cyclin K (Homo sapiens, UniProt Q9NYV4, I733V); assay: 32P-labeled ATP mutated CDK12 kinase assay; assay type: biochemical; conditions: recombinant I733V CDK12 vs wild type
# CDK12 I733V/Cyclin K, sequence (Q9NYV4 714-1063 I733V): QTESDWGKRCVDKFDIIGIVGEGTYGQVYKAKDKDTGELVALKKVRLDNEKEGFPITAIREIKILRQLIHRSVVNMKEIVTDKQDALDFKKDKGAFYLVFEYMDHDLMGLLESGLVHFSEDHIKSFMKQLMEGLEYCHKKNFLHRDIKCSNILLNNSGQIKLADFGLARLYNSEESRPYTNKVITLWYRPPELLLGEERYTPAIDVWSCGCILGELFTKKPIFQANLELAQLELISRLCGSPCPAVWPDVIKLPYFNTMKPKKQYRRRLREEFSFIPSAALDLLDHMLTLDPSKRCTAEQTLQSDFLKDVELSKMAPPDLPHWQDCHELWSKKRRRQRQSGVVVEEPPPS
# CDK12 I733V/Cyclin K, sequence (O75909 1-267 partner limits assumed): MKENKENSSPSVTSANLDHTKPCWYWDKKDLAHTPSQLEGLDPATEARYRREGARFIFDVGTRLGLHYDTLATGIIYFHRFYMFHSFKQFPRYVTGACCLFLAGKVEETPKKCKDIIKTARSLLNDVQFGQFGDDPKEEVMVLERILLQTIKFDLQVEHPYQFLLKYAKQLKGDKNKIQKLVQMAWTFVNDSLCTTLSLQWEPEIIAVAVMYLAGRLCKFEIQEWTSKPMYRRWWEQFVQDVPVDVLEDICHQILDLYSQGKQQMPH
# Procedure, shortened: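 GST-CDK12 (714–1063) I733V (site-directed mutagenesis) and GST-cyclin K (1–267) were co-expressed with yeast CAK in Sf9 cells for 72 h. Purification was by GST affinity, TEV tag cleavage and size exclusion. The 0.2 μM complex was preincubated with varying compound concentrations for 5 min at 30 °C. Substrate and 0.2 mM [γ-32P]-ATP were added for 15 min at 30 °C. The reaction was stopped with 50 mM EDTA, spotted onto nitrocellulose, washed in phosphoric acid and scintillation-counted.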
# CDK13 = CDK13 (Homo sapiens, UniProt Q14004); assay: Immunoblot of CDK13 protein level in Jurkat cells; assay type: cell-based; conditions: 6 h, indicated concentrations
# CDK13, sequence (Q14004 whole entry): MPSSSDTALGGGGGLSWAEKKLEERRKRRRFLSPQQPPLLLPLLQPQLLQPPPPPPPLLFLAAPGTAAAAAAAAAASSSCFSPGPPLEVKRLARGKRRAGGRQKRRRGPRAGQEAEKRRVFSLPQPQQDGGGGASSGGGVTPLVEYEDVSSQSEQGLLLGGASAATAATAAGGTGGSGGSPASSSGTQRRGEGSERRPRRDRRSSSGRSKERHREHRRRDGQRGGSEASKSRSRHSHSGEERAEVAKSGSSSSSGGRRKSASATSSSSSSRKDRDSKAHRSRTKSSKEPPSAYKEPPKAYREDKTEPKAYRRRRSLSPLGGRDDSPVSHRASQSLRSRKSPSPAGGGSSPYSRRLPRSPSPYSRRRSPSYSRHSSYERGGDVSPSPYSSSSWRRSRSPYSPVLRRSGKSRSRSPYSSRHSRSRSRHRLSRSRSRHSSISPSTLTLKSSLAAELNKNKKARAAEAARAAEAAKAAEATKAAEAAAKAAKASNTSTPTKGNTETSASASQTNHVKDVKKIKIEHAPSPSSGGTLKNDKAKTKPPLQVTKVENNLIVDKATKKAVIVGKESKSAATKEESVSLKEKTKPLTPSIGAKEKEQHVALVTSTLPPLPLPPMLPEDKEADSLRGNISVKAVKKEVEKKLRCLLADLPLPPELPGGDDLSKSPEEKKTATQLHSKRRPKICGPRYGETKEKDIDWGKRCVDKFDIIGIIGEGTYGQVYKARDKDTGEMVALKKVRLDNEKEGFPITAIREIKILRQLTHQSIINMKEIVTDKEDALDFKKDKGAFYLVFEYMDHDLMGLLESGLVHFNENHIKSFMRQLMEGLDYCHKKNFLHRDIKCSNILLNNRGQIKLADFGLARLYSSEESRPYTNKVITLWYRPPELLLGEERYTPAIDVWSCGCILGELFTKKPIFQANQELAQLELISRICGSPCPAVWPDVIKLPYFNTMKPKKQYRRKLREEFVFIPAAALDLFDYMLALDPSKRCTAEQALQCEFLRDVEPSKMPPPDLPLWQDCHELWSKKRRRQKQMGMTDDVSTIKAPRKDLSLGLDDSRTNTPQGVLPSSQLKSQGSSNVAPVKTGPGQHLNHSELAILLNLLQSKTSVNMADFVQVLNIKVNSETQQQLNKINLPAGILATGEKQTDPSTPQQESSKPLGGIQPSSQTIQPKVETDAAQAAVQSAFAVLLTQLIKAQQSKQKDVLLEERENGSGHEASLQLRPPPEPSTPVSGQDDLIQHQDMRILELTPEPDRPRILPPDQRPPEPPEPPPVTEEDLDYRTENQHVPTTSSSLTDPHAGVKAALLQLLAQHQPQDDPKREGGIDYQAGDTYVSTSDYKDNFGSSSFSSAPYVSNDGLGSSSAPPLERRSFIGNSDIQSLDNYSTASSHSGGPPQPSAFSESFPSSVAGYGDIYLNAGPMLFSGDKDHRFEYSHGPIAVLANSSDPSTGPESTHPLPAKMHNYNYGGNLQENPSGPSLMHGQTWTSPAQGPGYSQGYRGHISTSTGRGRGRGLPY
# CDK13, sequence (O75909 whole entry partner): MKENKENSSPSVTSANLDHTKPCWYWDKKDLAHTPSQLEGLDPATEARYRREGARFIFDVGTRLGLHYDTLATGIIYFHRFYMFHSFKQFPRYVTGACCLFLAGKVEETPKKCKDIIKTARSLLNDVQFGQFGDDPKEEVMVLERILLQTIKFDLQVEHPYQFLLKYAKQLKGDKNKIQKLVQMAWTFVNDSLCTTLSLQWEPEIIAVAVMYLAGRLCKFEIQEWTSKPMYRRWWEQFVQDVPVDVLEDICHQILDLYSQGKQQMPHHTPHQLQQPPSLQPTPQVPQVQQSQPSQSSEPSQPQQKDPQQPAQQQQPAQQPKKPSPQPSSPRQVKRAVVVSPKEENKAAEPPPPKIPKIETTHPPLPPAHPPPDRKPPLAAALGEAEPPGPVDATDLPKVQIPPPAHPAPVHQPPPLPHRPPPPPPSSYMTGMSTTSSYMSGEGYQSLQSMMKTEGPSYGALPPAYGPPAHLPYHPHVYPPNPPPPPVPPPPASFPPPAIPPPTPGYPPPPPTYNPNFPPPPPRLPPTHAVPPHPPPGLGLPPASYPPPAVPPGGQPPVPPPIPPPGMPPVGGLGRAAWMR
# Procedure, shortened: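 Jurkat cells were treated 6 h with DMSO or CDK12 degraders at the indicated concentrations in a preliminary screen. Lysis was in NP40 buffer with protease and phosphatase inhibitors plus 1 mM PMSF. Immunoblots for CDK12, CDK13 and β-actin were imaged on an infrared scanner.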
# Jurkat cells = assay: 3' poly; assay type: cell-based, Human; conditions: 8 h
# Procedure, shortened: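 Poly(A) 3'-end libraries were sequenced. Metagene profiles of normalised reads span gene bodies ±2 kb, with sense and antisense reads shown separately. Differential expression used 3' UTR-associated poly(A)-site counts summed per gene. Intronic versus 3' UTR poly(A) usage was compared by odds ratio for transcripts with TPM > 1.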
# Cyclin K = assay: Immunoblot of Cyclin K protein level in Jurkat cells; assay type: cell-based, Human; conditions: 6 h
# [2] = system: wild-type T-ALL cell lines (Jurkat and MOLT4); assay: 3-day growth rate inhibition; assay type: cell-based, Human; conditions: GR assay, 72 h
# Procedure, shortened: as §1
# CDK9 = CDK9 (Homo sapiens, UniProt P50750+Q96SW2); assay: Immunoblot of CDK9 in parental and resistant cells; assay type: cell-based; conditions: parental and resistant Jurkat and MOLT4 cells, 250 nM, 8 h
# Procedure, shortened: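 Parental and resistant Jurkat and MOLT4 cells were treated 8 h with DMSO, CDK12 degraders or a CDK9 degrader (250 nM). Lysis was in NP40 buffer with protease and phosphatase inhibitors plus 1 mM PMSF. Immunoblots for CDK12 and CDK9, with GAPDH loading control, were imaged on an infrared scanner. Representative of n=2 independent experiments.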
Structure (SMILES),sensitivity of CRBN−/− cells in GR assay [1],cell cycle distribution (Jurkat and MOLT4 cells),effect of I733V on binding affinity in in vitro kinase assay (CDK12 I733V/Cyclin K),CDK13 protein level (CDK13),annotated terminal or 3' poly(A) sites (metagene analysis) (Jurkat cells),"downregulated transcripts (Jurkat cells; BSJ-4-116 50 nM, THZ531 250 nM, FDR <= 0.01)",Cyclin K protein level (Cyclin K),fold less potent than BSJ-4-116 [2],genes differentially expressed vs DMSO control cells (Jurkat cells; 50 nM),sensitivity of resistant cells to CDK9 degrader (CDK9)
CN(C)C/C=C/C(=O)Nc1ccc(C(=O)N2CCC[C@@H](Nc3ncc(Cl)c(-c4c[nH]c5ccccc45)n3)C2)cc1 [THZ531],responding similarly,accumulation of G2/M cells,loss of binding affinity,no effect,significant loss,7050,no effect,,,
CC(C)S(=O)(=O)c1ccccc1Nc1nc(N[C@@H]2CCCN(CCCCCCCNC(=O)COc3cccc4c3C(=O)N(C3CCC(=O)N(C)C3=O)C4=O)C2)ncc1Cl (stereo partly shown) [BSJ-4-116NC],responding similarly,,,no effect,,,no effect,10 fold,1 gene,
CC(C)(C)c1cnc(CSc2cnc(NC(=O)C3CCN(CC(=O)NCCOCCOCCOCCNc4cccc5c4C(=O)N(C4CCC(=O)NC4=O)C5=O)CC3)s2)o1 (stereo not shown) [THAL-SNS-032],,,,,,,,,,remained equally sensitive
